Source: PubChem BioAssay
PLC-gamma1 inh = PLC-gamma1 enzyme inhibitors, primary screen, biochemical, fluorescence, purified enzyme | 1-phosphatidylinositol 4,5-bisphosphate phosphodiesterase gamma-1 (Homo sapiens), P19174 | fluorogenic substrate | inhibition, % at 12.2 µM | hit rate 0.84% among 370,000 | AID 720700, 2013; in the data active means inhibition above about 9.5%
ASAP1 inh = inhibitors of human ASAP1 ArfGAP activity, primary screen, biochemical, fluorescence polarization; Arf-GAP with SH3 domain, ANK repeat and PH domain-containing protein 1 (Homo sapiens), …; ASAP1-stimulated ARF1 GTP hydrolysis, GDP FP detection; inhibition, % at 16.5 µM; hit rate 0.19% among 360,000; in the data active means inhibition above about 25%;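 further: 0% = vehicle with enzyme and substrate and 100% = no enzyme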
PLC-beta3 inh = human PLC-beta3 inhibitors, primary screen, biochemical, fluorescence; AID 720704, 2013; inhibition, % at 12.2 µM; Purified PLC-beta3, fluorogenic substrate; hit rate 0.18% among 370,000; 1-phosphatidylinositol 4,5-bisphosphate phosphodiesterase beta-3 (Homo sapiens), Q01970; in the data active means inhibition above about 11%;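 further: 0% = median of compound wells on plate and 100% = full blocker control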
ARFGAP1 inh = inhibitors of rat ARFGAP1 GAP activity, primary screen, biochemical, fluorescence polarization, GDP tracer; inhibition, % at 16.5 µM; ADP-ribosylation factor GTPase-activating protein 1 (Rattus norvegicus), Q62848; hit rate 0.26% among 360,000; Arfgap1-stimulated ARF1 GTP hydrolysis, GDP FP detection;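 active means inhibition above a per-plate limit, mean inhibition of low control wells plus 3 SD, cut at about 25% in these data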;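 further: 0% = DMSO wells with enzyme and 100% = wells lacking Arfgap1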
Target sequence (Q62848 1-136 limits assumed): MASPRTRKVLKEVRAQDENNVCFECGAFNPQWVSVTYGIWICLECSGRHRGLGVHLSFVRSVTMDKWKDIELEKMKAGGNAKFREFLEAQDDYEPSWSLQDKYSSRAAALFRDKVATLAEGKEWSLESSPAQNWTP
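Material – truncated rat Arfgap1 GAP domain · Buffer or medium – HEPES-based buffer, pH 7.5 · Reagent – human ARF1(Δ1-17)-GTP substrate · Dosing – 16.5 µM single point, 1.26% DMSO · Schedule – GTP hydrolysis reaction 2 h at 25 °C · Technique – GDP detection by fluorescence polarization · Benchmarks – No-Arfgap1 wells (100%) versus DMSO full-reaction wells (0%) · Repeats – single replicate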
HGIII-sPLA2 inh = human group III sPLA2 inhibitors, primary screen, biochemical, QFRET, BODIPY PC-A2 liposome substrate. QFRET BODIPY PC-A2 liposome hydrolysis, fluorescence. AID 743126, 2013. inhibition, % at 12.2 µM. hit rate 0.56% among 370,000;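 active means inhibition above mean plus 3 SD of compounds lying within the high and low control bounds, cut at about 19% in these data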;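 further: 0% = median of test compound wells and 100% = no enzyme DMSO wells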
ASAP1 GAP conf = ASAP1 GAP activity inhibitors, confirmation, biochemical, fluorescence polarization, human, triplicate. hit rate 37% among 620. AID 624431, 2012. inhibition, % at 16.5 µM. ASAP1-stimulated Arf1 GTPase, GDP fluorescence polarization. shares compounds with ASAP1 inh;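 active means mean inhibition over triplicates exceeds the hit threshold derived for the earlier primary screening run, cut at about 25% in these data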
* hit, by the source's call; . = no result given. A selection: hits, their analogues and other compounds. The true share with any hit is near 1.9%.

SMILES | PLC-gamma1 inh | ASAP1 inh | PLC-beta3 inh | ARFGAP1 inh | HGIII-sPLA2 inh | ASAP1 GAP conf
CSC(=Nc1ccccc1)C(C#N)c1nc2ccccc2[nH]1 (stereo not given) | -2 | 21 | -9 | 6 | 6 | .
Cc1ccc2c(CC(=O)N3CCN(c4ccccc4)CC3)coc2c1 | -1 | 25* | 0 | 3 | -5 | 1
COc1ccc(C(=O)Nc2cccc(-c3cc4ccccc4oc3=O)c2)cc1[N+](=O)[O-] | 3 | 27* | 1 | 24 | -12 | 72*
CCN1C(=O)c2ccccc2S(=O)c2ccc(C(=O)N3CCN(C(=O)c4ccco4)CC3)cc21 (stereo not given) | 0 | 1 | -1 | 12 | 6 | .
CCCN1C(=O)c2n[nH]c(C)c2C1c1ccc(Br)cc1 (stereo not given) | -1 | -9 | 2 | -12 | 0 | .
Cc1nnc2sc(-c3ccc(NC(=O)c4ccc(-c5ccc(Cl)cc5Cl)o4)cc3)nn12 | -22 | 112* | -22 | 20 | 2 | 55*
O=C(Cn1c2ccccc2c(=O)c2ccccc21)N/N=C/c1cc([N+](=O)[O-])ccc1N1CCCCCC1 | -42 | 37* | -54 | 20 | -4 | 40*
O=C(NC1CCC1)c1ccc(C#Cc2cccc(F)c2)nc1 | 1 | . | -1 | . | 4 | .
Cc1onc(-c2c(F)cccc2Cl)c1C(=O)N1CCCC1 | 4 | -5 | 3 | 4 | 9 | .
Cn1c(=O)c2[nH]c(SCC(=O)NCCc3cccc(F)c3)nc2n(C)c1=O | -2 | . | -1 | . | 2 | .
CC(Oc1ccccc1)C(=O)N1CCC2(CC1)Oc1ccc(F)cc1C(=O)C21CC(c2cccnc2)=NO1 (stereo not given) | 0 | 26* | -4 | 15 | -8 | 5
CC(C)(C)c1ccc(S(=O)(=O)NCC2CCCO2)cc1 (stereo not given) | -1 | -6 | -6 | 11 | 11 | .
COc1ccc(Nc2ncnc3sc(-c4ccccc4)cc23)cc1OC | -150 | 26* | -157 | 3 | 4 | 28*
Cc1ccc(NC(=O)C(OC(=O)c2ccc(O)cc2)c2ccccc2)cc1Cl (stereo not given) | 4 | 28* | 1 | 10 | -16 | -1
CCOC(=O)N1CCN(C(=O)C[C@H]2C[C@@]3(C(=O)OC)C(=C[C@H](C(C)C)O[C@@H]3C3CC3)N(Cc3ccc(Cl)cc3Cl)C2=O)CC1 | 7 | . | 0 | . | -2 | .
Cc1cc(C)cc(C(=O)OCCN(C)C2CN(Cc3cn(Cc4ccccc4F)nn3)S(=O)(=O)C2)c1 (stereo not given) | 1 | . | 3 | . | -12 | .
CCN(CC)S(=O)(=O)c1ccc(OC)c(NC(=O)COc2ccc3c(C)cc(=O)oc3c2)c1 | -20 | -5 | -22 | 18 | 9 | .
CC(C)NC(=O)C1(C)CCCN1Cc1csc2ccccc12 (stereo not given) | 3 | -9 | 0 | 2 | -5 | .
COc1ccc(Cl)c(-c2cc(C(=O)Nc3ccc(C)c(NS(C)(=O)=O)c3)[nH]n2)c1 | 3 | 26* | 6 | 11 | -19 | 10
COCCn1cnc2c(c1=O)c1nc3ccccc3nc1n2/N=C/c1ccc(OC)c(OC)c1 | -2 | 33* | -2 | -13 | -2 | 37*
COc1cccc(/C=N/NC(=O)c2cc3cc([N+](=O)[O-])ccc3s2)c1O | 3 | 42* | 3 | 0 | 1 | 143*
CC1(C)C=C2C(=NN(c3ccccc3)C(N)=C2C#N)CO1 | -27 | 26* | -23 | 9 | 7 | 8
COC(=O)c1ccccc1NC(=O)CCNC(=O)Cn1cnc2ccccc2c1=O | -2 | 0 | 0 | -3 | 3 | .
Cc1ccc(NC(=O)c2ccc(NCC3CCCO3)c([N+](=O)[O-])c2)cc1Cl (stereo not given) | 1 | 34* | 0 | 14 | 8 | 95*
Cc1onc(-c2ccc(Cl)cc2)c1-c1ccn(S(=O)(=O)c2ccccc2Cl)n1 | -1 | . | 0 | . | -5 | .
